# Assay results published in ChEMBL document CHEMBL4689842, “EUbOPEN Chemogenomics Library wave 1” (2021).
# Columns and labels:
# Type in all cases: toxicity, cell-based
# U2OS [1] = test: Multiplex assay against U2OS; settings: human
# Summary of the method: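 Cells were classed with CellPathfinder machine-learning gating, first as Hoechst high-intensity objects or normal cells, then (normal cells) as healthy, pyknosed or fragmented nuclei, and finally (pyknosed cells) as mitotic or apoptotic. Staining of live cells at seeding used Hoechst33342, BioTracker Green Microtubule Cytoskeleton Dye, MitoTracker Red and Annexin V Alexa Fluor 680, with imaging on a CQ1 microscope at 37°C and 5% CO2 after compound addition. Tubulin, mitochondrial-mass and membrane-permeability phenotypes are per cents of healthy-nucleus cells.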
# HEK-293T = test: Incucyte cell viability with HEK293T; settings: human, 10 µM, compound concentration 10 uM; also: filed as whole numbers so only -1 and 0 and 1 occur
# U2OS [2] = test: Incucyte cell viability with U2OS; settings: human, 10 µM, compound concentration 10 uM; also: filed as whole numbers so only -1 and 0 and 1 occur
# [3] = 24 h, 10 µM, compound concentration 10 uM, replicate 1
# [4] = 24 h, 10 µM, compound concentration 10 uM, replicate 2
# [5] = 48 h, 1 µM, compound concentration 1 uM, replicate 1
# [6] = 48 h, 1 µM, compound concentration 1 uM, replicate 2
# [7] = 48 h, 10 µM, compound concentration 10 uM, replicate 1
# [8] = 48 h, 10 µM, compound concentration 10 uM, replicate 2
# [9] = 6 h, replicate number 1, timepoint 6 hours
# [10] = 12 h, replicate number 1, timepoint 12 hours
# [11] = 18 h, replicate number 1, timepoint 18 hours
# [12] = 24 h, replicate number 1, timepoint 24 hours
smiles,measurement,setting,value
CCCc1cc(C)[nH]c(=O)c1CNC(=O)c1cc(-c2ccc(N3CCN(C(C)C)CC3)nc2)cc2c1cnn2C(C)C,Population Healthy Nuclei (%),U2OS [1]; [3],36%
same,Population Membrane Permeable-Phenotype (%),U2OS [1]; [3],80%
same,Population Mitotic Cells (%),U2OS [1]; [3],11%
same,Population Pyknosed Nuclei (%),U2OS [1]; [3],39%
same,Total Cell Count,U2OS [1]; [3],75
same,Population Apoptotic (%),U2OS [1]; [4],91%
same,Population Fragmented Nuclei (%),U2OS [1]; [4],8%
same,Population Healthy Nuclei (%),U2OS [1]; [4],48%
same,Population Hoechst High Intensity Objects (%),U2OS [1]; [4],9%
same,Population Membrane Permeable-Phenotype (%),U2OS [1]; [4],85%
same,Population Mitochondria Different-Phenotype (%),U2OS [1]; [4],100%
same,Population Mitotic Cells (%),U2OS [1]; [4],8%
same,Population Normal (%),U2OS [1]; [4],90%
same,Population Pyknosed Nuclei (%),U2OS [1]; [4],42%
same,Population Tubulin-Different-Phenotype (%),U2OS [1]; [4],100%
same,Total Cell Count,U2OS [1]; [4],60
same,Population Apoptotic (%),U2OS [1]; [5],70%
same,Population Fragmented Nuclei (%),U2OS [1]; [5],23%
same,Population Healthy Nuclei (%),U2OS [1]; [5],56%
same,Population Hoechst High Intensity Objects (%),U2OS [1]; [5],10%
same,Population Membrane Permeable-Phenotype (%),U2OS [1]; [5],18%
same,Population Mitochondria Different-Phenotype (%),U2OS [1]; [5],83%
same,Population Mitotic Cells (%),U2OS [1]; [5],29%
same,Population Normal (%),U2OS [1]; [5],89%
same,Population Pyknosed Nuclei (%),U2OS [1]; [5],20%
same,Population Tubulin-Different-Phenotype (%),U2OS [1]; [5],77%
same,Total Cell Count,U2OS [1]; [5],142
same,Population Apoptotic (%),U2OS [1]; [6],46%
same,Population Fragmented Nuclei (%),U2OS [1]; [6],22%
same,Population Healthy Nuclei (%),U2OS [1]; [6],59%
same,Population Hoechst High Intensity Objects (%),U2OS [1]; [6],12%
same,Population Membrane Permeable-Phenotype (%),U2OS [1]; [6],27%
same,Population Mitochondria Different-Phenotype (%),U2OS [1]; [6],72%
same,Population Mitotic Cells (%),U2OS [1]; [6],53%
same,Population Normal (%),U2OS [1]; [6],87%
same,Population Pyknosed Nuclei (%),U2OS [1]; [6],18%
same,Population Tubulin-Different-Phenotype (%),U2OS [1]; [6],74%
same,Total Cell Count,U2OS [1]; [6],65
same,Population Apoptotic (%),U2OS [1]; [7],95%
same,Population Fragmented Nuclei (%),U2OS [1]; [7],26%
same,Population Healthy Nuclei (%),U2OS [1]; [7],15%
same,Population Hoechst High Intensity Objects (%),U2OS [1]; [7],14%
same,Population Membrane Permeable-Phenotype (%),U2OS [1]; [7],89%
same,Population Mitochondria Different-Phenotype (%),U2OS [1]; [7],100%
same,Population Mitotic Cells (%),U2OS [1]; [7],4%
same,Population Normal (%),U2OS [1]; [7],85%
same,Population Pyknosed Nuclei (%),U2OS [1]; [7],57%
same,Population Tubulin-Different-Phenotype (%),U2OS [1]; [7],100%
same,Total Cell Count,U2OS [1]; [7],95
same,Population Apoptotic (%),U2OS [1]; [8],100%
same,Population Fragmented Nuclei (%),U2OS [1]; [8],13%
same,Population Healthy Nuclei (%),U2OS [1]; [8],37%
same,Population Hoechst High Intensity Objects (%),U2OS [1]; [8],16%
same,Population Membrane Permeable-Phenotype (%),U2OS [1]; [8],96%
same,Population Mitotic Cells (%),U2OS [1]; [8],0%
same,Population Normal (%),U2OS [1]; [8],83%
same,Population Pyknosed Nuclei (%),U2OS [1]; [8],49%
same,Total Cell Count,U2OS [1]; [8],82
same,Growth Rate,HEK-293T; [9],0
same,Growth Rate,HEK-293T; [10],0
same,Growth Rate,HEK-293T; [11],0
same,Growth Rate,HEK-293T; [12],0
same,Growth Rate,"U2OS [2]; 0 h, replicate number 2, timepoint 0 hours",0
same,Growth Rate,U2OS [2]; [9],1
same,Growth Rate,U2OS [2]; [10],1
same,Growth Rate,U2OS [2]; [11],0
same,Growth Rate,U2OS [2]; [12],0
same,Growth Rate,"U2OS [2]; 24 h, replicate number 2, timepoint 24 hours",1
